Experimental data: ChEMBL document CHEMBL4000256, “Light-Regulated NO Release as a Novel Strategy To Overcome Doxorubicin Multidrug Resistance” (ACS Med Chem Lett, 2017)
Calls of active or inactive are those of the source. The calls are words filed in the database; no cut-off is given here.

What was measured:
[1] = target: T1, Multidrug resistance-associated protein 1 (Homo sapiens, UniProt P33527); test: Inhibition of MRP1 in 7 mW/cm'2 irradiated human M14 cells assessed as nitration of tyrosine in MRP1 at 5 uM measured after 20 mins by immunoblotting
T1 sequence (P33527 whole entry): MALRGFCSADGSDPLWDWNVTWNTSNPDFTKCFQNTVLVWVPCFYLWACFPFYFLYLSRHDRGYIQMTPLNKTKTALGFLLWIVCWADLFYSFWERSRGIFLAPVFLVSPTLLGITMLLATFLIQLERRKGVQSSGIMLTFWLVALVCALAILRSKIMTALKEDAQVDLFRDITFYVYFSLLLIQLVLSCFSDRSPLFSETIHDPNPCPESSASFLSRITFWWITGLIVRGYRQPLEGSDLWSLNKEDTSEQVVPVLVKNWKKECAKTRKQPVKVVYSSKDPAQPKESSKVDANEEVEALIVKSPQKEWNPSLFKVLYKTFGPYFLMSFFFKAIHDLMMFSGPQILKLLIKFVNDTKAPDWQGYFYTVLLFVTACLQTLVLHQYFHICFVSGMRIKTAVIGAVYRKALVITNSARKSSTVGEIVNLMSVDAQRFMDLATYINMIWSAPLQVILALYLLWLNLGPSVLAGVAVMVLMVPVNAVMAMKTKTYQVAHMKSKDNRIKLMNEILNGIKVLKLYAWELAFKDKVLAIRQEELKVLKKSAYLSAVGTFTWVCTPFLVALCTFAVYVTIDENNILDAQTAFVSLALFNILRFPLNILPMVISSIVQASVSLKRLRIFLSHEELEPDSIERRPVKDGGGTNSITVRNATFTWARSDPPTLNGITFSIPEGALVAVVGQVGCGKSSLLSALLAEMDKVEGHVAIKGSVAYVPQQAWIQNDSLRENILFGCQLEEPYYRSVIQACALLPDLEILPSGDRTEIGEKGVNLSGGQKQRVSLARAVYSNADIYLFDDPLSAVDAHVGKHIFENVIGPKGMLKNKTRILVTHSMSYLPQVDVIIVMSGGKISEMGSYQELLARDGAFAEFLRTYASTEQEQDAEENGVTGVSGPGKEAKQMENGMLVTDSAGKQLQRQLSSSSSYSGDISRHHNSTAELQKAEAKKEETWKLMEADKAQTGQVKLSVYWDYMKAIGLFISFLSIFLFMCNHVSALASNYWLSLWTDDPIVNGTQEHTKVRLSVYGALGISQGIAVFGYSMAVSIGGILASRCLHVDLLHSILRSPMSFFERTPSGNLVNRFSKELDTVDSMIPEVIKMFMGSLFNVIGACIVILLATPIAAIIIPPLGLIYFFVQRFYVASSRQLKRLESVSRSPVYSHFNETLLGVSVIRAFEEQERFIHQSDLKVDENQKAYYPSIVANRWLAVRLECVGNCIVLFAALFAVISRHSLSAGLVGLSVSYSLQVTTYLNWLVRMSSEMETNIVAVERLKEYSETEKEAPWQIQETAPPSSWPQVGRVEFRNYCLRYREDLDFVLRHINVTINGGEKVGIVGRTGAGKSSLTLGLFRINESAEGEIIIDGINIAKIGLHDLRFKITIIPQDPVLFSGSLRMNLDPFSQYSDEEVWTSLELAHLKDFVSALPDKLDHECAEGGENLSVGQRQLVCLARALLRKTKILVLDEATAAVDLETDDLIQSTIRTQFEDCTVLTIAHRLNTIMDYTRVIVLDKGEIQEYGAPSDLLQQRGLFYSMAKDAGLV
Method in brief: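 M14 melanoma cells held 20 min at room temperature in PBS under 400 nm light (7 mW/cm2) with 5 μM compound, alone or with equimolar doxorubicin. Nitrated ABC transporters (Pgp, MRP1, MRP4, BCRP) detected by immunoblot.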

H9c2 = test: Cytotoxicity against 7 mW/cm'2 irradiated rat H9c2 cells at 5 uM measured after 20 mins by spectrophotometric method; type: cell-based; conditions: h9c2, 20 min
Method in brief: (§1)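 Human fibroblasts or rat H9c2 cardiomyocytes kept 20 min at room temperature in PBS, either in the dark or irradiated at λexc 400 nm, 7 mW/cm2, with or without 5 μM test agent. Cytotoxicity measured in triplicate; means ± SD, n = 3.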

[2] = Induction of NO release in pH 7.4 PBS irradiated with 7 mW/cm2 light at 100 uM after 0.5 hrs by Griess assay
Method in brief: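 Cell-free solution, 100 μM, in PBS (pH 7.4, 10 mM, 3% DMSO) irradiated at 400 nm (7 mW/cm2) for varying times. Nitrite generated is quantified by Griess assay.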

Fibroblast [3] = test: Dark toxicity against human fibroblasts at 5 uM measured after 20 mins by spectrophotometric method; type: cell-based; method in brief: as §1
Homo sapiens = organism: Homo sapiens; test: Inhibition of Pgp in 7 mW/cm'2 irradiated human M14 cells assessed as reduction in P-gp ATPase activity at 5 uM measured after 20 mins by spectrophotometric method
Method in brief: (§2)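 M14 melanoma cells held 20 min at room temperature in PBS under 400 nm light (7 mW/cm2) with 5 μM compound, alone or with equimolar doxorubicin. Transporter ATPase activity then measured; n = 3.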

[4] = target: T1, Multidrug resistance-associated protein 1; test: Inhibition of MRP1 in 7 mW/cm'2 irradiated human M14 cells assessed as reduction in MRP1 ATPase activity at 5 uM measured after 20 mins by spectrophotometric method; method in brief: as §2
Fibroblast [5] = test: Cytotoxicity against 7 mW/cm'2 irradiated human fibroblasts at 5 uM measured after 20 mins by spectrophotometric method; type: cell-based; method in brief: as §1
M14 = test: Dark toxicity in human M14 cells assessed as increase in nitrite levels at 5 uM measured after 20 mins by Griess reagent based spectrophotometric method; type: cell-based; conditions: m14, 20 min
[6] = target: T2, Broad substrate specificity ATP-binding cassette transporter ABCG2 (Homo sapiens, UniProt Q9UNQ0); test: Inhibition of BCRP in 7 mW/cm'2 irradiated human M14 cells assessed as reduction in BCRP ATPase activity at 5 uM measured after 20 mins by spectrophotometric method; method in brief: as §2
T2 sequence (Q9UNQ0 whole entry): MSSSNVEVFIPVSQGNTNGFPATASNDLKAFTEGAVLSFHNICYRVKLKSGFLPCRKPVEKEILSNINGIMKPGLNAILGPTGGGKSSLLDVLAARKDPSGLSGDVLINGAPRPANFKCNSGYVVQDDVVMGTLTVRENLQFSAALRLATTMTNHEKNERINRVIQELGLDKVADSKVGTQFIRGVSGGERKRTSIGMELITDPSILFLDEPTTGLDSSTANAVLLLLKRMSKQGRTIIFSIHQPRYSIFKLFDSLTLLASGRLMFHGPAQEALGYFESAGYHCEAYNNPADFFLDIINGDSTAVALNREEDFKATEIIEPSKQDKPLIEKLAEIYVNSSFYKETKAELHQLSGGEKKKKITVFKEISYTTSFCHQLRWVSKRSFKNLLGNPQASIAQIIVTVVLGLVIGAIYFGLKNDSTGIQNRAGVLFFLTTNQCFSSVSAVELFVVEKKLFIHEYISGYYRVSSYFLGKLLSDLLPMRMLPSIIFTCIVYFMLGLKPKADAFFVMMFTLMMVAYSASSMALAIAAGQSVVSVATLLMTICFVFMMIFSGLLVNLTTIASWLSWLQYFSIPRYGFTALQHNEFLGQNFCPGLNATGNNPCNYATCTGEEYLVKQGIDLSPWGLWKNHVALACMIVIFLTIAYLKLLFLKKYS

[7] = target: T3, ATP-binding cassette sub-family C member 4 (Homo sapiens, UniProt O15439); test: Inhibition of MRP4 in 7 mW/cm'2 irradiated human M14 cells assessed as reduction in MRP4 ATPase activity at 5 uM measured after 20 mins by spectrophotometric method; method in brief: as §2
T3 sequence (O15439 whole entry): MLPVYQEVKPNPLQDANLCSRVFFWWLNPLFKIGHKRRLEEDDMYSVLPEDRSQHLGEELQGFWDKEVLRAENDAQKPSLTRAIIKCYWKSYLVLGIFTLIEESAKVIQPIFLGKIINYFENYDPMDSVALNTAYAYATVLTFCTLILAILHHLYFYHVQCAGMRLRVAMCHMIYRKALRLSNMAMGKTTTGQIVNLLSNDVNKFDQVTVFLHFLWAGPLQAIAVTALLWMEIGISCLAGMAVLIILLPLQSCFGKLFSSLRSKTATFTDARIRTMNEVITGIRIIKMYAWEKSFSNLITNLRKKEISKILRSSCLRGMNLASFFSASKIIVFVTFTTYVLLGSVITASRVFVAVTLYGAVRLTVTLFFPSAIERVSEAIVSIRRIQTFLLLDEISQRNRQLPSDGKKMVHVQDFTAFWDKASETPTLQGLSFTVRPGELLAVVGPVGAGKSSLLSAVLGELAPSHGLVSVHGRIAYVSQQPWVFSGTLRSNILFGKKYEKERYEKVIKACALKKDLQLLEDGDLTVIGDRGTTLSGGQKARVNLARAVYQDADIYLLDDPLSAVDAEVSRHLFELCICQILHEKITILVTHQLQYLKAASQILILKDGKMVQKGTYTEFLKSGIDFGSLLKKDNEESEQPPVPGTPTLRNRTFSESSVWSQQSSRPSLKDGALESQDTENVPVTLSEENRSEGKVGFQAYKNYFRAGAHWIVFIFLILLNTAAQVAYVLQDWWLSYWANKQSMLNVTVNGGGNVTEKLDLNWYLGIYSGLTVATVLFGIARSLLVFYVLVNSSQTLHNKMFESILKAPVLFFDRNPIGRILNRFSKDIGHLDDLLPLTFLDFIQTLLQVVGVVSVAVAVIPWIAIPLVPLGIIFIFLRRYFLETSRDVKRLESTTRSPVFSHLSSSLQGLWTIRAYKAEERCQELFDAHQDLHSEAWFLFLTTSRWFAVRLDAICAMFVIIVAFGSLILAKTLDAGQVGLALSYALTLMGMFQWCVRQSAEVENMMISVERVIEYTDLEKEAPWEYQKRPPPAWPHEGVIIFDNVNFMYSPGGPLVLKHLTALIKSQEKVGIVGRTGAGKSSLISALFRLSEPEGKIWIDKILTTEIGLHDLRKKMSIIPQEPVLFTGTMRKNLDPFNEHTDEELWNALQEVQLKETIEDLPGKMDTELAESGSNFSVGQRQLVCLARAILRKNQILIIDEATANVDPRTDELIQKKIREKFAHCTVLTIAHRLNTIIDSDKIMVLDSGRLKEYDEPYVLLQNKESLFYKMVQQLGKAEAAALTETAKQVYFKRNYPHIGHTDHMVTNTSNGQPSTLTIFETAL

Row | SMILES | inhibition (INH) [1] | Activity (H9c2) | Activity [2] | Activity (Fibroblast [3]) | inhibition (Homo sapiens) | inhibition (INH) [4] | Activity (Fibroblast [5]) | Activity (M14) | inhibition (INH) [6] | inhibition (INH) [7]
1 | COc1cccc2c1C(=O)c1c(O)c3c(c(O)c1C2=O)C[C@@](O)(C(=O)COC(=O)c1ccc(C(=O)NCCCNc2ccc([N+](=O)[O-])c(C(F)(F)F)c2)cc1)C[C@@H]3O[C@H]1C[C@H](N)[C@H](O)[C@H](C)O1.Cl | Active | Non-Toxic | Active | Non-Toxic | Active | Active | Non-Toxic | Non-Toxic | Active | Active
2 | NCCCNc1ccc([N+](=O)[O-])c(C(F)(F)F)c1 | Active | Non-Toxic | Active | Non-Toxic | Active | Active | Non-Toxic | Non-Toxic | Active | Active
